Measured values: the EternaBench riboswitch data

System: MS2 coat protein
Assay: apparent Kd, MS2 coat protein; higher = weaker binding; RNA-MaP array; tryptophan 2.4 mM where present
Summary of the method: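 Stalled E. coli RNA polymerase transcribed the designs on Illumina sequencing-chip clusters. SNAP-549-labelled MS2 coat protein was titrated from 0.7 or 1.5 nM, doubling to 3 µM, without and then with constant ligand, in 100 mM Tris-HCl pH 7.5, 80 mM KCl, 4 mM MgCl2, BSA, DTT, yeast tRNA and Tween-20. Per-cluster binding curves were fitted to green signal normalised to red-channel RNA signal and control-cluster median Fmax. The apparent Kd is the median of the filtered fits.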

[1] = designed as: ON switch for tryptophan, no ligand
[2] = ligand present: tryptophan, designed as: ON switch for tryptophan
[3] = designed as: OFF switch for tryptophan, no ligand
[4] = ligand present: tryptophan, designed as: OFF switch for tryptophan

| Sequence | apparent Kd [1] | apparent Kd [2] | apparent Kd [3] | apparent Kd [4] |
| --- | --- | --- | --- | --- |
| GCGGACAUGAGGAUCACCCAUGUAAAUCCUCGAGGACCGGUACGGCCGCCACUCGAACGAGUGGCACGCGAGUGCGCACUCGCGU | 24.7 nM | 25.4 nM | – | – |
| CAAUGCAGGUCGGCCGCCACUACACACAUGAGGAUCACCCAUGUAGUUACUGGGUGAAGUGGCAGUAGGACCGGGACCUGCAUAA | 373 nM | 265 nM | – | – |
| AUUACAUGAGCAUCAGCACAUGAGGAUCACCGAGGACCGGUACGGCCGCCACUCGACACAUGAGGAUCACCCAUGUGUUGUUGUU | – | – | 286 nM | 244 nM |
| GCUACAUGAGGAUCACCCAUGUAUGCGAGCCGAGGACCGGUACGGCCGCCACUCGCUUAACAUGAGGAUCACCCAUGUUGCUCGC | 24 nM | 14.8 nM | – | – |
| ACAUGAGGAUCACCCAUGUGUGUAAAUCCUCGAGGACCGGUACGGCCGCCACUCGAACGAGUGUAAGAUGAAUGUUACAUUCAUC | 105 nM | 38.3 nM | – | – |
| UAUCGUCAGACGGCCGCCACUAGAACAUGAGGAUCACCCAUGUACUAGUGGCAUACCUCAUGAACUAGGACCGGGUCUGACGAAU | – | – | 9.33 nM | 9.25 nM |
| UGGUACUAGGCGGCCGCCACUGGGAGAUACAUGAGGAUCACCCAUGUUUAAUGCCGAGAGGCAACUAGGACCGGGCCUAGUACAU | 117 nM | 26.5 nM | – | – |
| CUCCCGUGGUCGGCCGCCACUGGAGGCCUCGCGCGACAUGAGGAUCACCCAUGUUGGCCCGGCUUCAGGACCGGGAUCGCGUGAG | 12.4 nM | 11.4 nM | – | – |
| GUAGCGACGACGGCCGCCACUCACACGAGAGGGUAGACCAACCUUCACAUGAGGAUCACCCAUGUGAGGACCGGGUUGUCGGUAC | – | – | 24 nM | 171 nM |
| AAAAUAAUGGCGGCCGCCACUAACUCAUAUACAUCAUGUACAUGAGGAUCACCCAUGUAGGUGUAUAGGACCGGGCCAUAAUUAA | – | – | 18.6 nM | 25.6 nM |
| ACAUGAGGAUCACCCAUGUACGGUAUCAAUCGAGGACCGGUACGGCCGCCACUCGGAAAUAGAAGCGAUUAUUAGUGUUCUUUGU | 16.2 nM | 15.1 nM | – | – |
| CGAUUUAAGACGGCCGCCACUAUUAAGUAACAAAAUAAACAUGAGGAUCACCCAUGUACAUGGGAUAGGACCGGGUCCAAUAUCG | 57.2 nM | 28.4 nM | – | – |
| GGCUUCAACUCGGCCGCCACUGGUGAUCCUCAUGUACAUGAGGAUCACCCAUGUACAUGAGACUACAGGACCGGGAGAUCAGCAA | 8.34 nM | 7.7 nM | – | – |
| AUAUAUACAUGAGGAUCACCCAUGUUAUUUCGAGGACCGGUACGGCCGCCACUCGAUAGAGUAGAAGUAACAUUUGUUAGAUGAU | 21.6 nM | 13.2 nM | – | – |
| CCUAUGCAGUCGGCCGCCACUGAUAAAAUUAUUUUUACCUCAGAAACAUGAGGAUCACCCAUGUACAGGACCGGGACUGUAUAGG | – | – | 18.1 nM | 38.5 nM |
| UUCAGCUAGUCGGCCGCCACUACAUGAGGAUCACCCAUGUAAUCCUAACACUGCUUCGGCAGUGGUAGGACCGGGACUAGCUGAG | – | – | 10.6 nM | 17.1 nM |
| ACAUGAGGAUCACCCAUGUACAUCACCCGACGAGGACCGGUACGGCCGCCACUCGGGUAUAUAUUUACAUCGGGUGAUUUUACGU | 16.7 nM | 18 nM | – | – |
| ACAUGAGGAUCACCCAUGUCAUGAGGUUCACGAGGACCGGUACGGCCGCCACUCGGGCUUCGGAUCACGGAUGUACAUGAUGAUC | 84 nM | 51.6 nM | – | – |
| UAUCGUCAGACGGCCGCCACUAGAACAUGAGGAUCACCCAUGUAAGUGGCUGGUUCAUGGGUGUCUAGGACCGGGUCUGACGAAU | – | – | 17.2 nM | 37.2 nM |
| GGGUACAUCACGGCCGCCACUCAUGUAAAUACAUGAGGAUCACCCAUGUCGAUGGAGACAUCGGAGAGGACCGGGUGAUGUACCG | 338 nM | 272 nM | – | – |
| GAUAUAUACUCGGCCGCCACUGAGAGAGUCAUGUAAACAUGAGGAUCACCCAUGUAAUAUAUAUACAGGACCGGGAGUAUAUUAA | – | – | 14.8 nM | 14.2 nM |
| AGGUGACAUGAGGAUCACCCAUGUGGCUUACGAGGACCGGUACGGCCGCCACUCGGUGUGACCUCCGCAUUCACAUAAUAAUCUU | 53.9 nM | 45.3 nM | – | – |
| CUACAUUUGUAGAAACCGGUCAACAAUAUUCGAGGACCGGUACGGCCGCCACUCGUAUAAUUUAAUACAUGAGGAUCACCCAUGU | 14.8 nM | 15.9 nM | – | – |

| Sequence | apparent Kd [1] | apparent Kd [2] | apparent Kd [3] | apparent Kd [4] |
| --- | --- | --- | --- | --- |
| UAUCGUCAGACGGCCGCCACUAGAACAUGAGGAUCACCCAUGUAGGCGGCCGAUUCCUCAUUAACUAGGACCGGGUCUGACGAAU | – | – | 8.13 nM | 9.67 nM |
| AAACAUGAGGAUCACCCAUGUUCUCCUGUCCGAGGACCGGUACGGCCGCCACUCGGUUCUCGGGAGGAUGGUCAAAGACUAUCCA | 13.7 nM | 13.6 nM | – | – |
| CUUGGCUGUGCGGCCGCCACUGGCUCAUCCUGCAUUACAUGAGGAUCACCCAUGUUGCGGCCUCCCAGGACCGGGCAUAGCCUGA | 253 nM | 139 nM | – | – |
| CGAGUAAGAACAAUCGAAUAACGGUUUUCGCGAGGACCGGUACGGCCGCCACUCGUGUGAAAUAACACAUGAGGAUCACCCAUGU | 23.1 nM | 20 nM | – | – |
| GCCGCUGCCGCGGUGUGUGUGGGUGGGUGACGAGGACCGGUACGGCCGCCACUCGCGAUCGCACAUGAGGAUCACCCAUGUGUAA | – | – | 15 nM | 21.8 nM |
| GUUGAGACCUCGGCCGCCACUCGCCAUGAGGAUCUCCCAUGUAACAUGAGGAUCACCCAUGUACUGAGGACCGGGAGGUCCUUGU | 12.4 nM | 21.6 nM | – | – |
| GGACUCGUCACGGCCGCCACUGCGGUGGUGUGACAUGAGGAUCACCCAUGUUGUCAUGCGGCCCUUAGGACCGGGUGUCGCGUCC | – | – | 63.1 nM | 67.1 nM |
| ACAUGAGGAUCACCCAUGUGUGUAAGUCCUCGAGGACCGGUACGGCCGCCACUCGAUUGAGUGUAAGUUGAAUGUAACAUUCAAC | 16.7 nM | 13.8 nM | – | – |
| AAUAACAUGAGGAUCACCCAUGUAAGUAAACGAGGACCGGUACGGCCGCCACUCGAAUAAAUAAAGUACCGGUAAGAUCCAGGGA | 14.8 nM | 16.8 nM | – | – |
| UCAGAUGAGGCGGCCGCCACUCGCGGAUAACGAUAGAUUAACAUGAGGAUCACCCAUGUGUCAUGGAGGACCGGGCCCAUGACAU | 27.9 nM | 23.7 nM | – | – |
| AGAUUCGACACGGCCGCCACUUGUGGUGGAUUAUCCUAUGUAAGACAUGAGGAUCACCCAUGUACAAGGACCGGGUGUUGAGUCU | – | – | 308 nM | 93.1 nM |
| CAAUAUAUAGCGGCCGCCACUUACUCAUGAGGUAACAACAUGAGGAUCACCCAUGUUUGAGGAUCAAGGACCGGGCUAUAUAUUG | 27.1 nM | 19.9 nM | – | – |
| AAUGUAUGGCACAUGAGGAUCACCCAUGUGCGAGGACCGGUACGGCCGCCACUCGGUCAAGGGAUCUUACCUCUAUACAUUAAUG | – | – | 10.4 nM | 18.8 nM |
| CGCCACUCGAGUGAUCCUCACGAGUGGCUACGAGGACCGGUACGGCCGCCACUCGAAUUAACAUGAGGAUCACCCAUGUAAUCCA | 86.3 nM | 62.5 nM | – | – |
| UAUAUAUAUCACGAACUGUGGUGUAUGUCUCGAGGACCGGUACGGCCGCCACUCGCGCGGCCUCACAUGAGGAUCACCCAUGUUG | – | – | 44.6 nM | 46 nM |
| GUGCUGGUAUCGGCCGCCACUGUAACAUGACAUCCCAGGGCCGACAUGAGGAUCACCCAUGUUAACAGGACCGGGAUAUCAACGA | – | – | 14.2 nM | 25.4 nM |
| GAGUAGAGGACGGCCGCCACUGAACAUGAGGAUCACCCAUGUCGUGAUCCGUUACCUAGGGUAGAUAGGACCGGGUCAUGUACUC | – | – | 42.6 nM | 42.5 nM |
| AGCAACAAGUCGGCCGCCACUCUUUUAACAUGAGGAUCACCCAUGUUUAUAUCAUGGUUUUAAUAGAGGACCGGGACAGUUGCAU | – | – | 35.1 nM | 41.8 nM |
| AAUAGUCCUCGACAUGAGGAUCACCCAUGUCGAGGACCGGUACGGCCGCCACUCGACAUGAGGAUCACCCAUGUUGAGUGAUAAA | – | – | 8.34 nM | 7.72 nM |
| UACCCAUGAGUUGGAAAAGCUCAUGGGUAUCGAGGACCGGUACGGCCGCCACUCGGCUGUACAUGAGGAUCACCCAUGUCAGGGU | 432 nM | 585 nM | – | – |
| CCGUUCUCUGCGGCCGCCACUCAAGGAGCUACAUAGCUCCUAGACAUGAGGAUCACCCAUGUCGCGAGGACCGGGUAGAUUCUCC | 49.5 nM | 33.2 nM | – | – |
| UACAUGAGGAUCACCCAUGUAUAACCGGUACGAGGACCGGUACGGCCGCCACUCGAAACAUGAGGAUCACCCAUGUGCUACUAUU | 34.5 nM | 35.6 nM | – | – |
| AAUGCCGGAUCGGCCGCCACUGGUUGGCUCUGUGUACAUGAGGAUCACCCAUGUCCAUCCCAAACCAGGACCGGGAUCUUUGUGU | 13.1 nM | 8.83 nM | – | – |
